# Assay outcomes deposited in PubChem by several laboratories.
# Hits are enriched below; roughly 2.1% of the tested compounds scored in any of these assays.
# Insulin prom inh: inhibitors of insulin promoter-driven GFP, primary screen, imaging, TRM-6 cells (human fetal islet line), eGFP reporter, cell count. 130,000 compounds, 0.9% hits. inhibition, % at 2 µM. reporter expression induced with tamoxifen. AID 1273, 2008;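 active means inhibition above the mean plus 3 SD, with well images judged a real hit on visual review, cut at about 60% in these data, passing the limit was not always enough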
# Insulin prom up: insulin promoter activators in MIN6 cells, imaging, high-content screening, mouse beta cells. MIN6 insulin promoter-GFP reporter; hits give high values. AID 1625, 2009. 190,000 compounds, 0.3% hits. z-score at 5 µM;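 active means z-score above 3 at 5 µM with at least 500 cells counted in the well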
# PERK inh: block of dimerizer-induced PERK translation repression, primary screen, PERK inhibitor project, CHO PERK-DD cells, SEAP luminescence, HTS. Eukaryotic translation initiation factor 2-alpha kinase 3 (Homo sapiens), Q9NZJ5. CHO PERK-DD fusion, SEAP luminescence translation reporter. inhibition, % at 5.6 µM. 220,000 compounds, 0.17% hits. AID 1416, 2008;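 active means inhibition above the mean inhibition of all tested compounds plus 3 SD, set separately per screening campaign, cut at about 2.9% in these data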;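 further: PERK kinase domain activated by AP20187 dimerizer at 100 nM; 0% = DMSO with dimerizer and 100% = rapamycin at 8.4 µM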
# Autophagy HCS: autophagy modulators in MEF cells, primary screen, imaging, high-content, MEF GFP-LC3; 190,000 compounds, 0.98% hits; calls only at 10 µM (by protocol); MEF GFP-LC3 puncta imaging; test concentration mostly 10 µM;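 active means percentage of spot-positive cells more than 3 SD above its plate mean, without a fluorescence outlier flag or 80% toxicity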;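 further: spot-positive cell cutoff set from DMSO-treated cells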
# Dynein transport: inhibitors of GR-EGFP nuclear translocation, primary screen, dynein cargo transport inhibitor project, imaging, high-content, 3617.4 mouse cells; test concentration mostly 20 µM; stimulated with dexamethasone, 1 µM; hits give low values; z-score, hits read low; 220,000 compounds, 0.47% hits;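 active means plate z-score of nuclear minus cytoplasmic receptor signal below a set negative limit, without overly bright fluorescence or cell loss, cut at about -3.5 in these data, passing the limit was not always enough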;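 further: z-score of nuclear minus cytoplasmic ring GR-EGFP intensity difference per well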
#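 Buffer or medium: tetracycline-free induction medium containing charcoal-stripped FBS / Reagent: dexamethasone agonist, 1.0 µM final, for 30 min / Technique: automated 10x imaging of fixed Hoechst-stained cells / Times: induction 48 h, compound 1 h, agonist 30 min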
# Dynein inh conf: dynein cargo transport inhibitors, GR-EGFP translocation, confirmation, imaging, high-content imaging, GR-EGFP cells. calls only at 20 µM. 1,000 compounds, 69% hits. 3617.4 GR-EGFP nuclear translocation imaging, dexamethasone-induced. shares compounds with Dynein transport;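 active means inhibition of receptor movement into the nucleus at or above a set limit in both runs, with normal cell brightness and cell count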;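 further: dexamethasone at 1 µM final in well for 30 min; nuclear minus cytoplasmic GR-EGFP mean intensity difference in channel 2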
# * = called active by the depositor; i = inactive; u = inconclusive; x = no result given; + = active, no number.
SMILES,Insulin prom inh,Insulin prom up,PERK inh,Autophagy HCS,Dynein transport,Dynein inh conf
O=c1c2ccccc2sn1-c1ccccc1,7,0.03,0,i,-5.2*,+
CCOC(=O)C1CCN(C(=O)Nc2ccc3nc(-c4ccco4)c(-c4ccco4)nc3c2)CC1,68,0.15,1,i,-4.5*,i
COc1ccc(N(CC(=O)NC(C)(C)C)S(=O)(=O)c2ccccc2)cc1OC,-18,1.3,-1,i,0.29,x
CCn1c(=O)c([N+](=O)[O-])c(Cl)c2ccccc21,36,0.28,1,i,-6.1*,+
COc1ccc(NC(=O)/C(Cl)=C(/Cl)S(=O)(=O)Cc2ccccc2)cn1,-63,x,-2,+,-5.6*,+
O=C(O)COc1ccccc1/C=N/NC(=O)CSc1nc2ccccc2n1Cc1ccccc1Cl,x,0.79,-1,x,0.29,x
COc1ccc(Nc2nc(N3CCCCC3)c3ccccc3n2)cc1,-10,-1.9,0,i,-0.077,x
CC(/C=N/NC(=O)c1cc(-c2cccn2C)n[nH]1)=C\c1ccccc1,x,-0.02,0,x,1.6,x
CCN1C(=O)[C@@H]2C(C(=O)c3cnccn3)=NN[C@@H]2C1=O,x,-0.44,0,x,-0.4,x
Cc1cccc(N2CCN(C(=O)Cn3sc4nc(C)cc(C)c4c3=O)CC2C)c1 (stereo not given),x,0.5,0,i,-4.4*,u
O=[N+]([O-])c1ccc(Sc2nnnn2-c2ccccc2)nc1,x,-1.1,1,i,-5.2*,+
C=C1C(=O)[C@@]23[C@H](O)C[C@@H]4C(C)(C)CC[C@H](O)[C@@]4(C)[C@@H]2CC[C@@H]1[C@H]3O,-105,u,0,i,-5.5*,+
O=C(CC1Nc2ccccc2NC1=O)Nc1cc(Cl)cc(Cl)c1 (stereo not given),-27,x,-1,i,0.9,x
Cn1c(=O)n(CCN2CCOCC2)c(=O)c2c1nc1n2CCN1c1ccccc1,28,x,1,i,-0.15,x
CN1CCN(c2cc(C(F)(F)F)nc3ccc(F)cc23)CC1,x,-0.91,0,x,-0.18,x
Cn1c(=O)[nH]c(=O)c2c1nc([N+](=O)[O-])n2Cc1ccccc1,x,-0.42,1,x,-4.9*,+
O=c1c(Cl)nc2cc(Cl)ccc2n1CCNc1ncc(C(F)(F)F)cc1Cl,-35,-1.7,2,+,-4.5*,i
C=C1C(=O)[C@@]23[C@H](O)C[C@@H]4C(C)(C)CC[C@H](O)[C@]4(C)[C@@H]2C[C@H](O)[C@@H]1[C@H]3O,-55,x,1,i,-5.1*,+
COc1cccc(C2CC(C(F)(F)F)n3nc(C(=O)NCc4cccnc4)cc3N2)c1 (stereo not given),0,-0.38,0,i,-3.6*,i
Cc1ccc(Cn2nnc3c(=O)[nH]c(C4CCN(S(=O)(=O)c5ccccc5)CC4)nc32)cc1,x,-0.19,0,i,-0.49,x
O=S(=O)(c1cnc(Cl)c(Br)c1)N1CCc2ccccc21,x,0.01,0,x,-4.7*,+
CC(=O)c1cccc(NC(=O)CN2C(=O)C3C4C=CC(C4)C3C2=O)c1 (stereo not given),13,1.5,0,i,1.2,x
OC(CNCCc1ccc(C(F)(F)F)cc1)COc1ccc2ccccc2c1 (stereo not given),14,0.73,0,i,-4.8*,i
COC(=O)c1ccccc1NC(=O)/C=C/c1cc(OC)c(OC)c(OC)c1,-15,x,-3,i,-0.42,x
O=C(Cn1ncc(Cl)c(Cl)c1=O)N1CCOCC1,x,-1.4,-1,i,-4.2*,+
SMILES,Insulin prom inh,Insulin prom up,PERK inh,Autophagy HCS,Dynein transport,Dynein inh conf
Cc1ccc(-c2csc3nc(C)n(-n4c(C)ccc4C)c(=O)c23)o1,-29,0.01,0,i,-4*,i
O=C(Nc1ccc2nc(-c3ccco3)c(-c3ccco3)nc2c1)N1CCCCCC1,x,-0.07,0,i,-1.1,x
CC(C)NC(=O)c1onc(CSc2ccc(C(C)C)cc2)c1C(=O)O,-16,-1.3,2,i,0.25,x
COc1ccccc1N1C(=O)CC(Sc2n[nH]c(-c3cccc(C)c3)n2)C1=O (stereo not given),20,-5.2,1,i,-3.6*,+
O=C1C(Cl)=C(Nc2ccc3cn[nH]c3c2)C(=O)c2ccccc21,x,u,0,x,-3.9*,+
Cc1ccc(C(=O)N2CCCC2)cc1S(=O)(=O)Nc1cccc(C)c1C,-29,0.22,0,i,-0.044,x
CN(C)c1ccc(/C=C2\CCC/C(=C\c3ccccc3)C2=O)cc1,-120,x,2,i,-6.3,i
Cc1cccc(Cl)c1OCCCCn1ccnc1,20,-0.07,1,i,-0.88,x
Nc1cccc2c1C(=O)N(C(=O)/C=C/c1cccc(F)c1)C2=O,-173,-0.32,0,i,-4.3*,+
CSc1nccc(-c2nn(-c3ccc(C)cc3)ccc2=O)n1,8,-0.17,0,i,0.81,x
Cc1cc(S(=O)(=O)Nc2cc(C)c(O)c(C)c2)c(C)s1,26,-0.59,0,i,-4*,i
COC(=O)C1Cc2ccccc2CN1C(=O)CCl (stereo not given),x,0.44,0,i,-2.5,x
COc1ccc(C(=O)/C=C/C(=O)N(CC(=O)NC2CCCCC2)Cc2ccccc2OC)c(O)c1,x,-0.33,0,i,-4.5*,+
CCN(CC)c1ccc(/C=C/C(=O)c2ccc(Br)cc2)cc1,x,x,2,+,-6.9,+
COc1cccc(CNCCSc2nnnn2C)c1,x,0.52,-1,i,-0.25,x
O=[N+]([O-])c1ccc(N/N=C/c2ccc[nH]2)cc1,-245,x,0,+,-11,+
COc1ccccc1N(C)S(=O)(=O)c1ccc(C(=O)OCC(=O)NCCC2=CCCCC2)cc1,25,-0.09,0,i,-0.13,x
CCN1C/C(=C/c2ccc(N3CCOCC3)cc2)C(=O)/C(=C/c2ccc(N3CCOCC3)cc2)C1,x,0.95,0,i,-3.6,+
